Source: ChEMBL document CHEMBL4152308, “Synthesis and biological evaluation of novel 2-oxo-1,2-dihydroquinoline-4-carboxamide derivatives for the treatment of esophageal squamous cell carcinoma” (Eur J Med Chem, 2018)
Activity calls are given as the source filed them. The rule behind the calls is not given here.

How the values were obtained:
KYSE-410 [1] = assay: Antiproliferative activity against human KYSE410 cells after 72 hrs by MTT assay; format: functional, cell-based; conditions: KYSE-410, 72 h
Outline: (§1)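 Cells grown as monolayers at 37 °C, 5% CO2, mycoplasma-checked, in exponential phase. Cells seeded in 96-well plates, 24 h attachment, then compound added for 72 h. MTT 0.3 mg/mL for 3 h at 37 °C, DMSO solubilization, absorbance at 570 nm. Inhibition = (1 − A/C) × 100%. IC50 from log(concentration) vs % inhibition plot; triplicate wells, SD from ≥3 independent experiments.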

KYSE-410 [2] = assay: Cell cycle arrest in human KYSE410 cells assessed as accumulation at G2 phase at 1 uM after 24 to 48 hrs by propidium iodide staining based flow cytometry (reference value: 12.2%); format: functional
KYSE-410 [3] = assay: Inhibition of colony formation in human KYSE410 cells at >3 uM after 7 days by crystal violet staining based assay; format: functional, cell-based
Outline: (§2)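 Seeding at 250 cells/well in 96-well plates, attached 24 h, then serial compound dilutions added at 37 °C. Culture continued 7 days until colonies formed. Colonies washed, stained with 2% crystal violet for 1 h, then rinsed thoroughly with water.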

KYSE-410 [4] = assay: Cell cycle arrest in human KYSE410 cells assessed as accumulation at G2 phase at 5 uM after 24 to 48 hrs by propidium iodide staining based flow cytometry (reference value: 12.2%); format: functional
KYSE-410 [5] = assay: Cell cycle arrest in human KYSE410 cells assessed as accumulation at G1 phase at 5 uM after 24 to 48 hrs by propidium iodide staining based flow cytometry (reference value: 65.4%); format: functional
MIA PaCa-2 [6] = assay: Inhibition of autophagy in human MIAPaCa2 cells assessed as decrease in bafilomycin-induced LC3B level at 1 to 10 uM after 24 hrs by Western blot analysis; format: functional, cell-based
Outline: (§3)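 Cells treated 24 h at indicated concentrations, with bafilomycin for induced-LC3B readouts. Lysis in RIPA with protease inhibitors, BCA protein assay, samples heated 5 min at 100 °C. Equal protein run on 15% SDS-PAGE, transferred to PVDF. Anti-LC3B primary overnight at 4 °C, GAPDH as loading control, anti-rabbit secondary, TBST washes.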

OVCAR-8 = assay: Antiproliferative activity against human OVCAR8 cells after 72 hrs by MTT assay; format: functional, cell-based; conditions: OVCAR-8, 72 h; outline: as §1
MIA PaCa-2 [7] = assay: Antiproliferative activity against human MIAPaCa2 cells after 72 hrs by MTT assay; format: functional, cell-based; conditions: MIA PaCa-2, 72 h; outline: as §1
KYSE-410 [8] = assay: Cell cycle arrest in human KYSE410 cells assessed as accumulation at S phase at 5 uM after 24 to 48 hrs by propidium iodide staining based flow cytometry (reference value: 22.3%); format: functional
KYSE-70 cell line [9] = assay: Antiproliferative activity against human KYSE-70 cells after 72 hrs by MTT assay; format: functional, cell-based; conditions: KYSE-70, 72 h; outline: as §1
KYSE-70 cell line [10] = assay: Inhibition of colony formation in human KYSE-70 cells at >3 uM after 7 days by crystal violet staining based assay; format: functional, cell-based; outline: as §2
KYSE-410 [11] = assay: Inhibition of autophagy in human KYSE410 cells assessed as decrease in bafilomycin-induced LC3B level at 10 uM treated at 1 hr post proteasome inhibitor MG132 treatment measured after 24 hrs by Western blot analysis; format: functional, cell-based
Outline: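 KYSE410 cells pretreated 1 h with 10 µM MG132 (proteasome inhibitor), then compound at 10 µM for 24 h. Lysis in RIPA with protease inhibitors, BCA quantification, equal protein on 15% SDS-PAGE, PVDF transfer. Anti-LC3B overnight at 4 °C, anti-rabbit secondary, GAPDH as loading reference.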

KYSE-410 [12] = assay: Cell cycle arrest in human KYSE410 cells assessed as accumulation at G1 phase at 1 uM after 24 to 48 hrs by propidium iodide staining based flow cytometry (reference value: 65.4%); format: functional
KYSE-410 [13] = assay: Cell cycle arrest in human KYSE410 cells assessed as accumulation at S phase at 1 uM after 24 to 48 hrs by propidium iodide staining based flow cytometry (reference value: 22.3%); format: functional
KYSE-410 [14] = assay: Inhibition of autophagy in human KYSE410 cells assessed as decrease in bafilomycin-induced LC3B level at 1 to 10 uM after 24 hrs by Western blot analysis; format: functional, cell-based; outline: as §3
SK-OV-3 = assay: Antiproliferative activity against human SKOV3 cells after 72 hrs by MTT assay; format: functional, cell-based; conditions: SK-OV-3, 72 h; outline: as §1
KYSE-410 [15] = assay: Inhibition of autophagy in human KYSE410 cells assessed as decrease in bafilomycin-induced LC3B level after 24 hrs by Western blot analysis; format: functional, cell-based; outline: as §3

Structure (SMILES): O=C(Nc1cc(F)cc(F)c1)c1cc(=O)[nH]c2cc(Br)ccc12
- IC50 (KYSE-410 [1]): 11.2 µM
- Activity (KYSE-410 [2]): 14.6%
- inhibition (KYSE-410 [3]): Active
- Activity (KYSE-410 [4]): 19.8%
- Activity (KYSE-410 [5]): 57.2%
- inhibition (MIA PaCa-2 [6]): Active
- IC50 (OVCAR-8): 12.1 µM
- IC50 (MIA PaCa-2 [7]): 7.8 µM
- Activity (KYSE-410 [8]): 23%
- IC50 (KYSE-70 cell line [9]): 10.7 µM
- inhibition (KYSE-70 cell line [10]): Active
- inhibition (KYSE-410 [11]): inactive
- Activity (KYSE-410 [12]): 64.2%
- Activity (KYSE-410 [13]): 21.2%
- inhibition (KYSE-410 [14]): Active
- IC50 (SK-OV-3): 10.8 µM
- inhibition (KYSE-410 [15]): Dose-dependent effect
